# Results from different studies.
# Target: Mitogen-activated protein kinase 14 (MAPK14, Homo sapiens, UniProt Q16539)
SMILES,observed,action,method,tested at,measurement,result
CC#CC(=O)N1CCC[C@H]1c1nc(-c2ccc(C(=O)Nc3ccccn3)cc2)c2c(N)nccn12,enzyme activity,inhibitor,,1 µM,inhibition,0%
CN1CCN(C(=O)c2ccc(NC(=O)Nc3ccc(N(C)c4ccnc(Nc5ccc(CS(C)(=O)=O)cc5)n4)cc3)cc2)CC1,binding,,competition with immobilised ligand,1 µM,remaining binding,83%
COc1ccc2oc(-c3ccc4nc(N)oc4c3)c/c(=N\c3ccccc3NC(=O)CCN)c2c1,binding,,,1 µM,remaining binding,109%
CCCCC(=O)Nc1ccc(-c2ccc3ncn(CCC)c(=O)c3c2)cn1,binding,,competition with immobilised ligand,0.5 µM,remaining binding,88%
COc1ccc2[nH]c3c4[nH]c5ccc(OC)cc5c4c4c(c3c2c1)C(=O)NC4=O,binding,,competition with immobilised ligand,1 µM,remaining binding,87%
C#Cc1cnc(Nc2ccnc(CO)c2)nc1Nc1ccccc1S(C)(=O)=NC#N (stereo not drawn),cell-free assay,,,1 µM,remaining signal,91%
C=CC(=O)N1CCC([C@@H]2CCNc3c(C(N)=O)c(-c4ccc(Oc5ccccc5)cc4)nn32)CC1,enzyme activity,inhibitor,,1 µM,inhibition,1%
C1=C/COCc2cc(ccc2OCCN2CCCC2)Nc2nccc(n2)-c2cccc(c2)COC/1,cell-free assay,,,0.1 µM,remaining signal,89%
N#Cc1ccc(NC(=O)Nc2ccccc2)cc1,cell-free assay,,competition with immobilised ligand,25 µM,remaining binding,79%
